Screening results deposited in PubChem by several laboratories.
An excerpt weighted towards active compounds, which were near 2.4% of everything screened.
SR-BI DiI inh: blocks mouse SR-BI lipid uptake from DiI-HDL; ldlA[mSR-BI] CHO cells, DiI-HDL uptake fluorescence, 3 h; Q61009; actives 0.96% (n = 320,000); inhibition, % at 12.5 µM;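 active = mean replicate inhibition of at least 70% and a set share of replicates each scoring 70 or more; inconclusive = meets just one of the two criteria; inactive = fails both criteria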;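 note: 0% = median of neutral control wells and 100% = median of positive control wells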
m5-HT2A agonist: mouse HTR2A agonism via beta-arrestin recruitment. P35363. CHO-K1 mHTR2A beta-arrestin complementation, luminescence; percent of 30 µM serotonin response. actives 0.66% (n = 360,000). activation, % at 7.6 µM. AID 624169;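 active = activation above a run cutoff, the mean activation of all tested compounds plus 3 SD, cut at about 14% in these data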;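 note: 0% = plate median of compound wells and 100% = 30 µM serotonin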
Target sequence (P35363 whole entry, looked up): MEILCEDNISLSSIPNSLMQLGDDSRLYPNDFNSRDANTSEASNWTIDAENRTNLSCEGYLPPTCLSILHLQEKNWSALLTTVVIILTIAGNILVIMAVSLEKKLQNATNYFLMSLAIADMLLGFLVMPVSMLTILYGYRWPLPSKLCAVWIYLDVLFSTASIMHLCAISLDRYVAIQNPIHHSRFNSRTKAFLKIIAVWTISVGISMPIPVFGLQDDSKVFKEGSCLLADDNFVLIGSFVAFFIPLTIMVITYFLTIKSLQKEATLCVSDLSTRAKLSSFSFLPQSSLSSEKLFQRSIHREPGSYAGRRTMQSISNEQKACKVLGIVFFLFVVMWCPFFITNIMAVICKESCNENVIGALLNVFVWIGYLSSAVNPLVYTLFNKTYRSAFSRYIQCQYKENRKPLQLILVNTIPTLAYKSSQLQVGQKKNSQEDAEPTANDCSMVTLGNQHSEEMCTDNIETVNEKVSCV
Insulin prom up: MIN6 insulin promoter up-regulation | actives 0.3% (n = 190,000) | z-score at 5 µM | MIN6 insulin promoter-GFP reporter, high-content imaging; active compounds read high;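 active = z-score above 3 at 5 µM with at least 500 cells counted in the well; inconclusive = wells under 500 cells, flagged as cytotoxic or low count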
beta cell repl: inducers of beta-cell replication in MIN6 cells; MIN6 cells proliferation, ATPlite luminescence, 48 h; cells starved in 0.2% serum; 100% = growth in 10% serum; AID 2380; actives 0.29% (n = 330,000); proliferation, % at 10 µM;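 active = compounds whose signal lies at least 3.5 SD above the mean of all wells on their plate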;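 note: 0% = DMSO-treated cells in low-serum medium and 100% = 10% serum control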
SR-BI uptake up: enhances SR-BI lipid uptake from DiI-HDL; CHO ldlA[mSR-BI] cells, DiI-HDL uptake fluorescence, 3 h; 100 = double the neutral-control signal; activation, % at 12.5 µM; actives 0.096% (n = 320,000);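 active = mean replicate activation of at least 60% and every replicate at or above 60%; inconclusive = mean or all-replicate condition met, but not both; inactive = mean below 60% and not all replicates reaching 60%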;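 note: 0% = median plate neutral-control signal and 100% = twice that signal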
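System: LDL receptor-deficient CHO ldlA cells overexpressing murine SR-BI | Timing: 3 h uptake period with compound, 37 °C | Medium: HEPES-buffered (25 mM, pH 7.4) F12 plus 0.5% BSA | Dosing: Single-point compound dose | Signal: Bottom-read fluorescence, 550/595 nm | Read-out: Retained DiI signal reflecting DiI-HDL uptake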
Calb FLC: C. albicans growth modulation with fluconazole | growth inhibition, % (concentration not given with the values) | AID 1979 | actives 0.57% (n = 300,000) | C. albicans CaCi-2 + fluconazole, Alamar Blue growth, 48 h;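 active = growth inhibition above about 58% in most replicates, limit read from the data, passing the limit was not always enough; inconclusive = exactly half the replicates above a set limit; inactive = most replicates below a set limit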;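 note: all wells also contain fluconazole at 8 µg/ml as a sub-toxic cotreatment; 0% = median of DMSO wells and 100% = median of geldanamycin control wells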
OPRM1 ag: activates human mu opioid receptor in HTR2A counterscreen; actives 5.3% (n = 2,300); shares compounds with m5-HT2A agonist; activation, % at 9.3 µM; U2OS OPRM1 beta-arrestin PathHunter, luminescence; DMSO 0%, DAMGO 9.3 µM 100%;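 active = mean activation above the mean of DMSO-only wells plus 3 SD, cut at about 0.5% in these data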
m5-HT2A ag conf: confirmation of mouse HTR2A serotonin receptor agonists; activation, % at 7.6 µM; actives 19% (n = 2,300); CHO-K1 PathHunter beta-arrestin recruitment, luminescence; DMSO 0%, 30 µM serotonin 100%; shares compounds with m5-HT2A agonist;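 active = mean activation across triplicates above the hit threshold derived in the original primary screen, cut at about 15% in these data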
An asterisk follows results filed as active; ? = inconclusive; . = no result shown.

SMILES	SR-BI DiI inh	m5-HT2A agonist	Insulin prom up	beta cell repl	SR-BI uptake up	Calb FLC	OPRM1 ag	m5-HT2A ag conf
O=C(c1ccccc1F)N1CCN(Cc2nc3sc4c(c3c(=O)[nH]2)CCCC4)CC1	6	16*	.	-3	-6	21	-1	-4
O=C(O)c1ccccc1N/N=C\c1ccnc2ccccc12	-1	14*	-0.57	-3	1	-4	-1	1
CN(Cc1ccccc1)N=Nc1nc[nH]c1C(N)=O	.	17*	.	.	.	.	0	-3
Cc1ccc(NC(=O)CN(C)S(=O)(=O)c2ccc(Cl)s2)c(O)c1	-6	18*	.	-3	6	.	-1	-1
CCOC(=O)C(C(=O)OCC)C1N=C(N)N=C2Oc3ccccc3N21 (stereo not given)	-26	15*	1.2	-1	26	2	0	0
Cc1ccc(S(=O)(=O)N2C[C@H]3C(=O)C[C@@H](c4ccc(Cl)cc4)N(S(=O)(=O)c4ccccc4C)[C@H]3C[C@H]2c2ccccc2)cc1	.	3	.	.	.	.	.	.
CCCCCCCCCCCCCCC(O)C[N+](C)(CCO)CCO (stereo not given)	1	-3	.	.	-1	.	.	.
COc1ccc(CCNC(=O)c2ccccc2NC(=O)c2ccco2)cc1OC	17	24*	-0.3	1	-17	0	-1	-3
NC(=O)c1cc(NC(=O)c2ccc(NS(=O)(=O)c3cccs3)cc2)cc(C(N)=O)c1	7	-6	-0.41	-3	-7	-7	.	.
Clc1ccc(CN2CCN(c3ncccn3)CC2)cc1	-17	29*	.	1	17	6	0	117*
O=C(Nc1ccc(Br)cc1C(=O)O)c1ccc2c(c1)C(=O)N(Cc1ccccc1)C2=O	16	15*	.	-5	-16	17	0	-1
CC(=O)c1cccc(OCC(O)CNCC2COc3ccccc3O2)c1 (stereo not given)	37	26*	.	-1	-37	-1	0	59*
COc1ccc(C2/C(=C(/O)c3ccc(Br)cc3)C(=O)C(=O)N2C)cc1 (stereo not given)	-26	3	.	4	26	1	.	.
Cc1ccc(S(=O)(=O)N2CCN(C(=O)Cn3c(=O)cnc4ccccc43)CC2)cc1	-2	0	.	-2	2	.	.	.
CCCN1C(=O)c2ccc(C(=O)Nc3ccccc3C(=O)O)cc2C1=O	-15	14	.	-4	15	-6	.	.
Cc1ccc(-c2nn(-c3ccccc3)cc2CO)o1	9	15*	.	2	-9	2	-1	-3
C=C(C)c1cccc(C(C)(C)NC(=O)N2CCN(CC)CC2)c1	0	4	-0.13	-3	0	-3	.	.
Cc1cccc(N2C(=O)CS/C2=N\NC(=O)c2ccc(Br)cc2)c1C	-44	15*	.	-2	44	1	-1	-1
CCc1noc(C)c1C(=O)N1CCSC1=Nc1cccc(Cl)c1C	11	2	.	-5	-11	9	.	.
NS(=O)(=O)c1ccc(N/N=C/c2cn(-c3ccccc3)nc2-c2cccs2)cc1	12	-5	-1.7	0	-12	21	.	.
CCOC(=O)C1CCCN(C(=O)c2cc(-c3ccc(C)cc3)on2)C1 (stereo not given)	-1	1	0.52	0	1	-19	.	.
CC(OC(=O)c1ccccc1Br)C(=O)Nc1nc(-c2cccc([N+](=O)[O-])c2)cs1 (stereo not given)	4	17*	0.07	-2	-4	-6	0	-4
O=C(COC(=O)c1ccc(S(=O)(=O)Nc2ccccc2)cc1)NC1CCCC1	0	1	.	5	0	-15	.	.
C[C@@H]1CN(C(=O)c2nc3ccc(Cl)cn3c2CN2CCc3sccc3C2)C[C@H](C)O1	5	-4	.	3	-5	-14	.	.
COc1cccc(/C=N/NC(=O)c2cccc(N3CCCC3=O)c2)c1	?	15*	.	2	-77	8	0	-3
CNC(=O)c1ccc(CNC(=O)OCC(F)(F)F)cc1	-16	25*	2.3	-2	16	-8	0	2
